Several values for one entry are separate records, joined by “and”; a condition that tells them apart may be missing. Identical values can stand only once. Each block holds one compound with its values, some of them ahead of it.
Columns and labels:
[1] = tested on: Caco-2 colon cancer cells; assay: In vitro antitumor MTT assay, Caco-2; assay type: cell-based, human; conditions: Homo sapiens, Caco-2, 24 h, read-out: IC50 Caco-2
Outline: (§1)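 ATCC cell lines grown in RPMI-1640 with 10% FBS, penicillin/streptomycin, at 37 °C and 5% CO2. Seeded at 1.0×10^4 cells/well for 48 h, then treated 24 h with a range of test compound concentrations. MTT (5 mg/mL solution) added for 4 h; formazan dissolved in DMSO and read at 570 nm. IC50 from percent viability; mean ± S.D. of three separate experiments.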

[2] = tested on: WISH normal cell line; assay: Cytotoxic effect against normal cell line; assay type: cell-based; conditions: read-out: IC50 WISH
[3] = tested on: MDA breast cancer cells; assay: In vitro antitumor MTT assay, MDA; assay type: cell-based, human; conditions: for IC50: Homo sapiens, 24 h, read-out: IC50 MDA; for selectivity index to MDA: WISH versus MDA
Outline: as §1

[4] = tested on: A549 lung cancer cells; assay: In vitro antitumor MTT assay, A549; assay type: cell-based, human; conditions: for IC50: Homo sapiens, A549, 24 h, read-out: IC50 A549; for selectivity index to A549: WISH versus A549
Outline: as §1

[5] = target: VEGFR-2 kinase (Homo sapiens, UniProt P35968); assay: biochemical; conditions: VEGFR-2, IC50, VEGFR-2 Kinase Assay Kit (BPS-Bioscience), luminescence
Chain of VEGFR-2 kinase (P35968 20-1356): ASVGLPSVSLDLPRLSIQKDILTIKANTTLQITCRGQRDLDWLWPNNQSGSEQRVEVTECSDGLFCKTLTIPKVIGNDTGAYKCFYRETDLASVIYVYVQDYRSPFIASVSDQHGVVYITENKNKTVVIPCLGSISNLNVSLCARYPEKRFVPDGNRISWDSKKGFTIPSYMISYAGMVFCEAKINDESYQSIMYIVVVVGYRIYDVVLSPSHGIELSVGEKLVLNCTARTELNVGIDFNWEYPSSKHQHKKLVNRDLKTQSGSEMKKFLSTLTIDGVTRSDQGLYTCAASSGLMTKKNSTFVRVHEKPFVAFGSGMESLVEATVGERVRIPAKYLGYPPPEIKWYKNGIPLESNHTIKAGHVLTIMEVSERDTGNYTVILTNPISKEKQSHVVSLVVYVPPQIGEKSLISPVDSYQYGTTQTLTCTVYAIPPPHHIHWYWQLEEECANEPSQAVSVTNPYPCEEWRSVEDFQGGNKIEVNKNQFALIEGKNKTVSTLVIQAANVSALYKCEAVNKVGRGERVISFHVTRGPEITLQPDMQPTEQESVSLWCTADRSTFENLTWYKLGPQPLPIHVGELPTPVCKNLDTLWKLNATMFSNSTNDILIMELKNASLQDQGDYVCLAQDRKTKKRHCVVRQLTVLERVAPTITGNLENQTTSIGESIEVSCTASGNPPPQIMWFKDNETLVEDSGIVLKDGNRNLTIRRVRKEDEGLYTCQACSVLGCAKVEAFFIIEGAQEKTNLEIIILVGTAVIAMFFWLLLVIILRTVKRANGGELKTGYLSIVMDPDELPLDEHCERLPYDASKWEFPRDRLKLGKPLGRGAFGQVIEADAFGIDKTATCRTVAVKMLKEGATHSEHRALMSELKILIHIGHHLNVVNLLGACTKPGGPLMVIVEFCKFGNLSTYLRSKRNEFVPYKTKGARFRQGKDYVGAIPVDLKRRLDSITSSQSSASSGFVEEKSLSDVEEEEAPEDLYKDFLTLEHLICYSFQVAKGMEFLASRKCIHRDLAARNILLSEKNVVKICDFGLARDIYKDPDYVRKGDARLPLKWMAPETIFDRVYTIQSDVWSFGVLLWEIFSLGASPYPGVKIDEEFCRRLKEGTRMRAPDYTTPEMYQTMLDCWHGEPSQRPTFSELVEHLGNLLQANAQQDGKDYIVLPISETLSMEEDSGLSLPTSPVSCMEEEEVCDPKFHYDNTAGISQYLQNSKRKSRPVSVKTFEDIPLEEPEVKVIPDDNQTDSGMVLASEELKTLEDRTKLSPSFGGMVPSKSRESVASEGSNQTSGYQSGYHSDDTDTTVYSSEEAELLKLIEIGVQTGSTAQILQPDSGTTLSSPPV

[6] = tested on: HepG-2 hepatoma cells; assay: In vitro antitumor MTT assay, HepG-2; assay type: cell-based, human; conditions: for selectivity index to HepG-2: WISH versus HepG-2; for IC50: read-out: IC50 HepG-2, MTT, 24 h treatment, mean of three experiments
Outline: as §1

[7] = In vitro antitumor MTT assay, Caco-2; assay type: cell-based, human; conditions: human, Caco-2
Outline: as §1

[8] = tested on: HepG-2 cells; assay: Annexin V-FITC/PI apoptosis assay; assay type: cell-based, human
Outline: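 HepG-2 cells seeded and incubated 24 h, then exposed to test compound at 9.52 µM. Harvested cells washed 3× in PBS, […] double-stained with Annexin V-FITC/propidium iodide for 20 min in the dark. Early/late apoptotic and necrotic fractions measured by flow cytometry. Mean ± SEM of 3 experiments; unpaired t-test versus untreated control.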

[9] = tested on: p53; assay: Western blot analysis, p53; assay type: cell-based, human; conditions: 48 h
Outline: (§2)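 HepG-2 treated 48 h with 9.52 µM test compound or DMSO control. Lysed at pH 7.4 (Tris, EDTA, EGTA, NaCl, NP-40, Triton X-100, protease/phosphatase inhibitors), freeze-thawed at −80 °C, sonicated and centrifuged. 30 µg protein run on SDS-PAGE and blotted to PVDF. Primary antibody 1:1000 overnight at 4 °C; HRP secondary 1:2000. ECL detection; bands normalized to β-actin, control set to 1; mean ± SEM, n=3.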

[10] = tested on: BAX/Bcl-2 ratio; assay: Western blot analysis, BAX/Bcl-2 ratio; assay type: cell-based, human; conditions: HepG-2, 9.52 µM, 48 h
Outline: as §2

[11] = tested on: BAX; assay: Western blot analysis, BAX; assay type: cell-based, human; conditions: HepG-2, 9.52 µM, 48 h
Outline: as §2

[12] = tested on: HepG-2 cells; assay: Cell cycle analysis; assay type: cell-based, human; conditions: HepG-2, 9.52 µM, 48 h
[13] = tested on: Bcl-2; assay: Western blot analysis, Bcl-2; assay type: cell-based, human; conditions: HepG-2, 9.52 µM, 48 h
Outline: as §2

[14] = tested on: caspase-3; assay: Western blot analysis, caspase-3; assay type: cell-based, human; conditions: HepG-2, 9.52 µM, 48 h
Outline: as §2

SMILES: O=C(CN1CCN(c2nc3ccccc3nc2Cl)CC1)Nc1ccccc1 [Compound 10a, 2-(4-(3-chloroquinoxalin-2-yl)piperazin-1-yl)-N-phenylacetamide]
IC50 [1]: 14.2 µM
IC50 [2]: 30.5 µM
IC50 [3]: 14.4 µM
IC50 [4]: 9.03 µM

SMILES: COc1ccc(NC(=O)CN2CCN(c3nc4ccccc4nc3Cl)CC2)cc1 [Compound 10b, 2-(4-(3-chloroquinoxalin-2-yl)piperazin-1-yl)-N-(4-methoxyphenyl)acetamide]
IC50 [1]: 14.6 µM
IC50 [2]: 45.7 µM
IC50 [3]: 11.6 µM
IC50 [4]: 6.48 µM

SMILES: O=C(CN1CCN(c2nc3ccccc3nc2Cl)CC1)Nc1ccc(Cl)cc1 [Compound 10c, N-(4-chlorophenyl)-2-(4-(3-chloroquinoxalin-2-yl)piperazin-1-yl)acetamide]
IC50 [1]: 9.42 µM
IC50 [2]: 48 µM
IC50 [3]: 11.3 µM
IC50 [4]: 9.57 µM

SMILES: O=C(CN1CCN(c2nc3ccccc3nc2Cl)CC1)Nc1ccc(F)cc1 [Compound 10d, 2-(4-(3-chloroquinoxalin-2-yl)piperazin-1-yl)-N-(4-fluorophenyl)acetamide]
IC50 [1]: 32.8 µM
IC50 [2]: 82.2 µM
IC50 [3]: 16.6 µM
IC50 [4]: 10.9 µM

SMILES: Cc1ccc(NC(=O)CN2CCN(c3nc4ccccc4nc3Cl)CC2)cc1 [Compound 10e, 2-(4-(3-chloroquinoxalin-2-yl)piperazin-1-yl)-N-(p-tolyl)acetamide]
IC50 [5]: 241 ± 21 nM
selectivity index to HepG-2 [6]: 13.17
selectivity ratio at 24 h [7]: 6.51
IC50 [1]: 16.3 µM
IC50 [2]: 106 µM
IC50 [3]: 14.3 µM
selectivity index to MDA [3]: 7.43
IC50 [4]: 11.6 µM
selectivity index to A549 [4]: 9.18

SMILES: CC(=O)c1ccc(NC(=O)CN2CCN(c3nc4ccccc4nc3Cl)CC2)cc1 [Compound 10f, N-(4-acetylphenyl)-2-(4-(3-chloroquinoxalin-2-yl)piperazin-1-yl)acetamide]
IC50 [1]: 28.4 µM
IC50 [2]: 65.5 µM
IC50 [3]: 16.1 µM
IC50 [4]: 10.3 µM

SMILES: O=C(CN1CCN(c2nc3ccccc3nc2Cl)CC1)Nc1ccc([N+](=O)[O-])cc1 [Compound 10g, 2-(4-(3-chloroquinoxalin-2-yl)piperazin-1-yl)-N-(4-nitrophenyl)acetamide]
IC50 [5]: 332 ± 28 nM
IC50 [1]: 15.9 µM
IC50 [2]: 85 µM
IC50 [3]: 10.5 µM
IC50 [4]: 8.36 µM

SMILES: O=C(CN1CCN(c2nc3ccccc3nc2Cl)CC1)NCc1ccccc1 [Compound 11, N-benzyl-2-(4-(3-chloroquinoxalin-2-yl)piperazin-1-yl)acetamide]
increase of early apoptosis rate compared to control ([8]; HepG-2, 9.52 µM): about 9 fold
increase of late apoptosis compared to control ([8]; HepG-2, 9.52 µM): 3 fold
Necrosis ([8]; HepG-2, 9.52 µM, 48 h, control 0.11, mean ± SEM): 0.17 ± 0.01
Apoptosis, Late ([8]; HepG-2, 9.52 µM, 48 h, control 0.13, mean ± SEM): 0.38 ± 0.09
Apoptosis, Early ([8]; HepG-2, 9.52 µM, 48 h, control 4.75, mean ± SEM): 43.60% and 43.60 ± 4.16 %
effect on HepG-2 necrosis ([8]; HepG-2, 9.52 µM, in words): weak effect
viability at 9.52 µM ([8]; Homo sapiens, HepG2, 48 h, read-out: Viable cells): 56 ± 4.19%
IC50 [5]: 190 nM and 192 nM
selectivity index to HepG-2 [6]: 13.57
increase in P53 expression compared to control ([9]; HepG-2, 9.52 µM (IC50 value)): 3 fold
Protein Level (Normalized to β-Actin) P53 ([9]; HepG-2, 9.52 µM, control set to 1, mean ± SEM): 3.07 ± 0.24
selectivity ratio at 24 h [7]: 10.4
IC50 [1]: 12.5 µM
increase in BAX/Bcl-2 ratio compared to control [10]: 4 fold
Protein Level (Normalized to β-Actin) BAX/Bcl-2 Ratio ([10]; control set to 1, mean ± SEM): 4.25 ± 0.47
IC50 [2]: 129 µM
BAX protein expression level compared to control ([11]; in words): double increase
Protein Level (Normalized to β-Actin) BAX ([11]; control set to 1, mean ± SEM): 2.16 ± 0.22
cell accumulation in the G2/M phase ([12]; control 15.16%): 25.22%
cell accumulation rate at S phase ([12]; control 20.14%): 46.10%
cell accumulation percentage in phase G1 ([12]; control 63.18%): 27.37%
IC50 [3]: 11.5 µM
selectivity index to MDA [3]: 11.22
Bcl-2 expression level compared to control ([13]; in words): decreased to half
Protein Level (Normalized to β-Actin) Bcl-2 ([13]; control set to 1, mean ± SEM): 0.50 ± 0.03
IC50 [4]: 10.6 µM
selectivity index to A549 [4]: 12.18
increase in caspase-3 level compared to untreated cells [14]: 2.3 fold
Protein Level (Normalized to β-Actin) Caspases-3 ([14]; control set to 1, mean ± SEM): 2.32 ± 0.11

SMILES: O=C(CN1CCN(c2nc3ccccc3[nH]c2=O)CC1)NCc1ccccc1 [Compound 14, N-benzyl-2-(4-(3-oxo-3,4-dihydroquinoxalin-2-yl)piperazin-1-yl)acetamide]
IC50 [1]: 16.6 µM
IC50 [2]: 35.7 µM
IC50 [3]: 20 µM
IC50 [4]: 14.7 µM

SMILES: CNC(=O)c1cc(Oc2ccc(NC(=O)Nc3ccc(Cl)c(C(F)(F)F)c3)cc2)ccn1 [Sorafenib, reference compound]
IC50 [1]: 9.25 µM
IC50 [3]: 10.8 µM
IC50 [4]: 14.1 µM

More lines, main results first:

IC50 [5]: 258 ± 23 nM
IC50 [1]: 13.2 µM
IC50 [3]: 17.9 µM
IC50 [4]: 11.2 µM
SMILES: O=C(CN1CCN(c2nc3ccccc3[nH]c2=O)CC1)Nc1ccccc1 [Compound 13a, 2-(4-(3-oxo-3,4-dihydroquinoxalin-2-yl)piperazin-1-yl)-N-phenylacetamide]
IC50 [2]: 106 µM

IC50 [5]: 471 ± 34 nM
IC50 [6]: 8.83 µM
IC50 [1]: 10.5 µM
IC50 [3]: 14.7 µM
IC50 [4]: 11 µM
SMILES: COc1ccc(NC(=O)CN2CCN(c3nc4ccccc4[nH]c3=O)CC2)cc1 [Compound 13b, N-(4-methoxyphenyl)-2-(4-(3-oxo-3,4-dihydroquinoxalin-2-yl)piperazin-1-yl)acetamide]
selectivity index to HepG-2 [6]: 12.35
selectivity ratio at 24 h [7]: 10.4
IC50 [2]: 109 µM
selectivity index to MDA [3]: 7.40
selectivity index to A549 [4]: 9.94

IC50 [1]: 9.05 µM
IC50 [3]: 12.1 µM
IC50 [4]: 12.8 µM
SMILES: O=C(CN1CCN(c2nc3ccccc3[nH]c2=O)CC1)Nc1ccc(Cl)cc1 [Compound 13c, N-(4-chlorophenyl)-2-(4-(3-oxo-3,4-dihydroquinoxalin-2-yl)piperazin-1-yl)acetamide]
IC50 [2]: 42.1 µM

IC50 [5]: 602 ± 48 nM
IC50 [6]: 8.35 µM
IC50 [1]: 13 µM
IC50 [3]: 14.4 µM
IC50 [4]: 13.4 µM
SMILES: O=C(CN1CCN(c2nc3ccccc3[nH]c2=O)CC1)Nc1ccc(F)cc1 [Compound 13d, N-(4-fluorophenyl)-2-(4-(3-oxo-3,4-dihydroquinoxalin-2-yl)piperazin-1-yl)acetamide]
IC50 [2]: 60.5 µM

IC50 [1]: 14.3 µM
IC50 [3]: 18.5 µM
IC50 [4]: 12.6 µM
SMILES: Cc1ccc(NC(=O)CN2CCN(c3nc4ccccc4[nH]c3=O)CC2)cc1 [Compound 13e, 2-(4-(3-oxo-3,4-dihydroquinoxalin-2-yl)piperazin-1-yl)-N-(p-tolyl)acetamide]
IC50 [2]: 39.6 µM

IC50 [5]: 465 ± 46 nM
IC50 [6]: 8.4 µM
IC50 [1]: 9.01 µM
IC50 [3]: 16.4 µM
IC50 [4]: 11.3 µM
SMILES: CC(=O)c1ccc(NC(=O)CN2CCN(c3nc4ccccc4[nH]c3=O)CC2)cc1 [Compound 13f, N-(4-acetylphenyl)-2-(4-(3-oxo-3,4-dihydroquinoxalin-2-yl)piperazin-1-yl)acetamide]
IC50 [2]: 54.8 µM

IC50 [1]: 19.4 µM
IC50 [3]: 24.6 µM
IC50 [4]: 10.5 µM
SMILES: O=C(CN1CCN(c2nc3ccccc3[nH]c2=O)CC1)Nc1ccc([N+](=O)[O-])cc1 [Compound 13g, N-(4-nitrophenyl)-2-(4-(3-oxo-3,4-dihydroquinoxalin-2-yl)piperazin-1-yl)acetamide]
IC50 [2]: 38.6 µM
